# Reference: ChEMBL document CHEMBL4715793 (J Med Chem, 2016)
# Activity calls are given as the source filed them. The rule behind the calls is not given here.
# What was measured:
# Hepatitis C virus [1] = test: Antiviral activity against HCV infected in human HuH7.5 cells assessed as inhibition of viral RNA levels during early stage at 6.25 to 25 uM incubated for 2 hrs prior to compound washout followed by supplementation of fresh culture medium and measured after 72 hrs by qRT-PCR analysis; type: functional, organism-based; settings: Hepacivirus hominis; Huh-7; dose 6.25-25 µM
# Outline: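 Huh7.5 cells seeded 24 h earlier, infected with HCV (150 IU/cell) with simultaneous compound or solvent control for 2 h. Cells washed with PBS and given fresh medium. Intracellular RNA (qRT-PCR) and protein (Western blot) extracted at 72 h.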
# [2] = biological target: T1, Chondroitin sulfate N-acetylgalactosaminyltransferase 1 (Homo sapiens) (UniProt Q8TDX6); test: Destabilization of CSGalNacT-1 in HCV infected human HuH7.5 cells assessed as reduction in CSGalNacT-1 mRNA levels at 6.25 to 100 uM measured after 72 hrs by qRT-PCR analysis; settings: dose 6.25-100 µM
# T1 sequence (whole entry): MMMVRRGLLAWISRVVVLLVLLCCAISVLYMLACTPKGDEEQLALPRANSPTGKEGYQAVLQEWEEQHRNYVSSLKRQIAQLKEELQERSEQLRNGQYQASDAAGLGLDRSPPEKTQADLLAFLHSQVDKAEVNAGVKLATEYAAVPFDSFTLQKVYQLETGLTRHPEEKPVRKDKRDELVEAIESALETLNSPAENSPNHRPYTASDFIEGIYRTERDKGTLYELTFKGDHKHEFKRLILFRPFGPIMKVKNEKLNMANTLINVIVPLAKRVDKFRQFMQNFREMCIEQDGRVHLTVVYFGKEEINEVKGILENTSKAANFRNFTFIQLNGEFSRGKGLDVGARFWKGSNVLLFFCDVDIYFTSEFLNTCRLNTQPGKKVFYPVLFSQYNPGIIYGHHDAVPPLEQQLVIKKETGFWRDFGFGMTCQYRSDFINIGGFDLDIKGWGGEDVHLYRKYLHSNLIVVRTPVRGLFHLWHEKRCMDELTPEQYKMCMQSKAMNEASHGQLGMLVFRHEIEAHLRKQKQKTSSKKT
# Outline: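 Huh7.5 cells infected with HCV (45 IU/cell) and exposed to compound for 72 h. CSGalNAcT-1 protein measured by Western blot and mRNA by qRT-PCR. Error bars are SD of three independent experiments.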
# Huh7.5 = test: Effect on CD36 expression level in human Huh7.5 cells at 6.25 to 25 uM by Western blot analysis; type: functional, cell-based; settings: dose 6.25-25 µM
# Hepacivirus hominis = test: Inhibition of HCV NS5B polymerase
# Hepatitis C virus [3] = test: Synergistic antiviral activity against HCV J6/JFH/JC1 infected in human HuH7.5 cells assessed as inhibition of viral protein levels at 6.25 uM in presence of simeprevir measured after 72 hrs by western blot analysis; type: functional, organism-based; settings: Hepacivirus hominis
# Outline: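 Huh7.5 cells infected with HCV (45 IU/cell) and simultaneously treated with compound (6.25 μM) alone, DAA alone, or both. […] Intracellular protein analysed by Western blot at 72 h. At least triplicate, mean ± SD, Student's t test.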
# [4] = Selectivity index, ratio of CC50 for cytotoxicity against human Huh7.5 cells assessed as reduction in cell viability incubated for 72 hrs by MTT assay to EC50 for antiviral activity against HCV genotype 2a J6/JFH/JC1 infected in human Huh7.5 cells assessed as reduction in viral RNA levels measured after 72 hrs by qRT-PCR analysis; type: toxicity, cell-based; settings: read-out: Ratio CC50/EC50
# Hepatitis C virus [5] = test: Antiviral activity against HCV J6/JFH/JC1 harboring D168V mutant infected in human Huh7.5 cells assessed as inhibition of viral replication measured after 72 hrs by qRT-PCR analysis; type: functional, organism-based, Hepacivirus hominis; settings: J6/JFH/JC1, Huh7.5, 72 h
# [6] = Resistance ratio of EC50 for antiviral activity against HCV J6/JFH/JC1 harboring S282T mutant infected in human Huh7.5 cells to EC50 for antiviral activity against wild-type HCV J6/JFH/JC1 infected in human Huh7.5 cells; type: functional
# Hepatitis C virus [7] = test: Antiviral activity against HCV subgenomic replicon harboring I377-3'del.S infected in human GS4.3 cells assessed as inhibition of viral replication at 0.23 to 18.52 uM after 72 hrs by qRT-PCR analysis; type: functional, organism-based; settings: Hepacivirus hominis, Liver, dose 0.23-18.52 µM
# Outline: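 GS4.3 cells (Huh7 carrying HCV subgenomic replicon I377-3′del.S) seeded at 3 × 10^4/cm2, after 24 h treated with compound or solvent control. After 72 h intracellular RNA extracted and replicon RNA measured by qRT-PCR. Cytotoxicity checked by MTT at 72 h.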
smiles,measurement,setting,value
COc1cc(/C=C/c2ccccc2)c(C(=O)O)c(O)c1CC=C(C)C,Activity,Hepatitis C virus [1],inactive
same,Activity,[2],inactive
same,Activity,Huh7.5,inactive
same,inhibition,Hepacivirus hominis,inactive
same,Activity,Hepatitis C virus [3],Active
same,selectivity ratio at 72 h,[4],40
same,EC50,Hepatitis C virus [5],3.8 µM
same,Ratio EC50,[6],2.8
same,Activity,Hepatitis C virus [7],inactive
